Experiments:
Rat [1] = test: concentration in plasma after dosing; conditions: 4 h; dosed: Wyeth-14643; 5.0 mg/kg; oral; Male; Sprague-Dawley
Rat [2] = test: concentration in plasma after dosing; conditions: 2 h; dosed: Wyeth-14643; 2.0 mg/kg; iv; Male; Sprague-Dawley
Rat [3] = test: concentration in heart after dosing; conditions: 6 h; dosed: Bis 2-Chloroethoxy Methane; 20 mg/kg; iv; Male; F344
Rat [4] = test: concentration in heart after dosing; conditions: 4 h; dosed: Bis 2-Chloroethoxy Methane; 20 mg/kg; iv; Male; F344
Rat [5] = test: concentration in thymus after dosing; conditions: 6 h; dosed: Bis 2-Chloroethoxy Methane; 20 mg/kg; iv; Female; F344
Rat [6] = test: concentration in liver after dosing; conditions: 10 min; dosed: Bis 2-Chloroethoxy Methane; 20 mg/kg; iv; Female; F344
Rat [7] = test: concentration in liver after dosing; conditions: 4 h; dosed: Bis 2-Chloroethoxy Methane; 20 mg/kg; iv; Male; F344
Rat [8] = test: concentration in plasma after dosing; conditions: 3 h; dosed: Bis 2-Chloroethoxy Methane; 40 mg/kg; iv; Male; Harlan Sprague Dawley
Rat [9] = test: concentration in liver after dosing; conditions: 12 h; dosed: Fluorotelomer alcohol 8+2; 80 mg/kg; oral; Female; Harlan Sprague Dawley
Rat [10] = test: concentration in plasma after dosing; conditions: dosed: Fluorotelomer alcohol 8+2, 12 mg/kg, iv, Male, F344
Rat [11] = test: concentration in plasma after dosing; conditions: dosed: Fluorotelomer alcohol 8+2, 40 mg/kg, iv, Female, Harlan Sprague-Dawley
Rat [12] = test: concentration in brain after dosing; conditions: 6 h; dosed: Fluorotelomer alcohol 8+2; 80 mg/kg; oral; Female; Harlan Sprague Dawley
Rat [13] = test: concentration in plasma after dosing; conditions: dosed: Fluorotelomer alcohol 8+2, 40 mg/kg, iv, Male, F344
Rat [14] = test: concentration in plasma after dosing; conditions: dosed: Fluorotelomer alcohol 8+2, 12 mg/kg, oral, Male, Harlan Sprague Dawley
Rat [15] = test: concentration in plasma after dosing; conditions: 40 min; dosed: Di-n-butyl phthalate; 50 mg/kg; oral; Male; Sprague-Dawley
Rat [16] = test: concentration in plasma after dosing; conditions: dosed: Perfluorodecanoic acid, 2 mg/kg, iv, Male, F344
Rat [17] = test: concentration in plasma after dosing; conditions: dosed: Perfluorodecanoic acid, 2 mg/kg, iv, Male, F344; remark: listed apart in the source
Rat [18] = test: concentration in brain after dosing; conditions: 24 h; dosed: Perfluorodecanoic acid; 10 mg/kg; oral; Female; Harlan Sprague Dawley
Rat [19] = test: concentration in plasma after dosing; conditions: dosed: Perfluorodecanoic acid, 2 mg/kg, oral, Male, Harlan Sprague Dawley
Rat [20] = test: concentration in kidney after dosing; conditions: 864 h; dosed: Perfluorodecanoic acid; 10 mg/kg; oral; Male; Harlan Sprague Dawley
Rat [21] = test: concentration in plasma after dosing; conditions: dosed: Perfluorodecanoic acid, 2 mg/kg, iv, Male, F344; remark: listed apart in the source
Rat [22] = test: concentration in kidney after dosing; conditions: 24 h; dosed: Perfluorodecanoic acid; 10 mg/kg; oral; Female; Harlan Sprague Dawley
Rat [23] = test: concentration in kidney after dosing; conditions: 1 h; dosed: Perfluorodecanoic acid; 10 mg/kg; oral; Male; Harlan Sprague Dawley
Rat [24] = test: concentration in plasma after dosing; conditions: 22 h; dosed: Primidone; 130 mg/kg; oral; Male; F344
Rat [25] = test: concentration in plasma after dosing; conditions: 12 h; dosed: Primidone; 30 mg/kg; oral; Male; F344
Rat [26] = test: concentration in plasma after dosing; conditions: 30 h; dosed: Primidone; 130 mg/kg; oral; Male; F344
Rat [27] = test: concentration in thymus after dosing; conditions: 3 h; dosed: Thiodiglycolic Acid; 20 mg/kg; iv; Male; Harlan Sprague Dawley
Rat [28] = test: concentration in heart after dosing; conditions: 4 h; dosed: Thiodiglycolic Acid; 20 mg/kg; iv; Female; Harlan Sprague Dawley
Rat [29] = test: concentration in thymus after dosing; conditions: 5.333 h; dosed: Thiodiglycolic Acid; 20 mg/kg; iv; Male; Harlan Sprague Dawley
Rat [30] = test: concentration in liver after dosing; conditions: 2 h; dosed: Thiodiglycolic Acid; 20 mg/kg; iv; Male; Harlan Sprague Dawley
Rat [31] = test: concentration in plasma after dosing; conditions: dosed: dichloroacetic acid, 40 mg/kg, oral, Female, Harlan Sprague Dawley
Rat [32] = test: concentration in plasma after dosing; conditions: dosed: dichloroacetic acid, 100 mg/kg, oral, Male, F344
human = test: concentration in plasma after dosing; negative times count back from the end of exposure; conditions: dosed: trichloroethylene, 100 ppm, inhalation, duration: 4 hr, person
In short: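 Data points giving concentration or amount against time came from published in vivo toxicokinetic studies and from two structured collections. PubMed searching, classifier screening and manual review located the studies. Most points were digitised from plot screenshots using WebPlotDigitizer, the rest were copied from tables, and all keep their reported units.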

Rat [33] = test: concentration in plasma after dosing; conditions: 2 min; dosed: dichloroacetic acid; 10 mg/kg; iv; Male; F344

Cc1cccc(Nc2cc(Cl)nc(SCC(=O)O)n2)c1C was tested, and the concentration in plasma (Rat [1]) was 955 ng/mL and the concentration in plasma (Rat [2]) was 670 ng/mL.
ClCCOCOCCCl [Bis 2-Chloroethoxy Methane] was tested, and the concentration in heart (Rat [3]) was 19.3 ng/g, the concentration in heart (Rat [4]) was 112 ng/g and the concentration in thymus (Rat [5]) was 61.4 ng/g. It also gave a concentration in liver (Rat [6]) of 973 ng/g, a concentration in liver (Rat [7]) of 161 ng/g and a concentration in plasma (Rat [8]) of 287 ng/mL.
For OCCC(F)(F)C(F)(F)C(F)(F)C(F)(F)C(F)(F)C(F)(F)C(F)(F)C(F)(F)F [Fluorotelomer alcohol 8+2], the concentration in liver (Rat [9]) was 1160 ng/g, the concentration in plasma (Rat [10]; 0.75 h) was 818 ng/mL and the concentration in plasma (Rat [10]; 12 h) was 14.2 ng/mL. The concentration in plasma (Rat [11]; 0.75 h) was 4710 ng/mL, the concentration in plasma (Rat [11]; 12 h) was 55.5 ng/mL and the concentration in brain (Rat [12]) was 1090 ng/g. For the same compound, the concentration in plasma (Rat [13]; 5 min) was 23200 ng/mL, the concentration in plasma (Rat [13]; 3 h) was 505 ng/mL and the concentration in plasma (Rat [14]; 0.5 h) was 274 ng/mL. For the same compound, the concentration in plasma (Rat [14]; 9 h) was 10.3 ng/mL.
Work on CCCCOC(=O)c1ccccc1C(=O)O [Mono-n-butyl phthalate] yielded a concentration in plasma (Rat [15]) of 16800 ng/mL.
Work on O=C(O)C(F)(F)C(F)(F)C(F)(F)C(F)(F)C(F)(F)C(F)(F)C(F)(F)C(F)(F)C(F)(F)F [Perfluorodecanoic acid] yielded a concentration in plasma (Rat [16]; 12 h) of 6270 ng/mL, a concentration in plasma (Rat [16]; 1200 h) of 874 ng/mL and a concentration in plasma (Rat [17]; 5 min) of 7460 ng/mL. It also gave a concentration in plasma (Rat [17]; 192 h) of 3420 ng/mL, a concentration in plasma (Rat [17]; 2520 h) of 283 ng/mL and a concentration in brain (Rat [18]) of 2560 ng/g. For the same compound, the concentration in plasma (Rat [19]; 0.5 h) was 2500 ng/mL, the concentration in plasma (Rat [19]; 24 h) was 7510 ng/mL and the concentration in plasma (Rat [19]; 1848 h) was 1090 ng/mL. For the same compound, the concentration in kidney (Rat [20]) was 10600 ng/g, the concentration in plasma (Rat [21]; 6 h) was 5600 ng/mL and the concentration in plasma (Rat [21]; 864 h) was 2690 ng/mL. For the same compound, the concentration in kidney (Rat [22]) was 57900 ng/g and the concentration in kidney (Rat [23]) was 8630 ng/g.
In the case of CCC1(c2ccccc2)C(=O)NC(=O)NC1=O [Phenobarbital], the concentration in plasma (Rat [24]) was 4990 ng/mL, the concentration in plasma (Rat [25]) was 2660 ng/mL and the concentration in plasma (Rat [26]) was 1780 ng/mL.
O=C(O)CSCC(=O)O [Thiodiglycolic Acid] showed a concentration in thymus (Rat [27]) of 1430 ng/g, a concentration in heart (Rat [28]) of 348 ng/g and a concentration in thymus (Rat [29]) of 471 ng/g. It also gave a concentration in liver (Rat [30]) of 80300 ng/g.
Compound O=C(O)C(Cl)Cl [dichloroacetic acid] has a concentration in plasma (Rat [31]; 5 min) of 4330 ng/mL, a concentration in plasma (Rat [31]; 1.25 h) of 5690 ng/mL and a concentration in plasma (Rat [32]; 5 min) of 7120 ng/mL. It also gave a concentration in plasma (Rat [32]; 2 h) of 41300 ng/mL, a concentration in plasma (human; 0.25 h) of 5 ng/mL and a concentration in plasma (human; 4 h) of 7 ng/mL. The concentration in plasma (human; -1 h, during exposure) was 4 ng/mL, the concentration in plasma (human; -2 h, during exposure) was 4 ng/mL and the concentration in plasma (human; -3 h, during exposure) was 4 ng/mL. It also gave a concentration in plasma (human; -3.948 h, during exposure) of 4 ng/mL and a concentration in plasma (Rat [33]) of 22900 ng/mL.

From EPA's CvTdb concentration-time database
